Laboratory results reported in the EternaBench riboswitch data.

Test system: MS2 coat protein
Test: apparent Kd, MS2 coat protein; higher = weaker binding; RNA-MaP array; theophylline 2 mM where present
Method in brief: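 Apparent Kd: the median of filtered binding-curve fits from single clusters. Designs were transcribed on Illumina sequencing-chip clusters by stalled E. coli RNA polymerase and titrated with SNAP-549-labelled MS2 coat protein from 0.7 or 1.5 nM, doubling to 3 µM, in 100 mM Tris-HCl pH 7.5, 80 mM KCl, 4 mM MgCl2, BSA, DTT, yeast tRNA and Tween-20. Each series ran without and then with constant ligand, and green signal was normalised to red-channel RNA signal and control-cluster median Fmax.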

[1] = designed as: ON switch for theophylline, no ligand
[2] = ligand present: theophylline, designed as: ON switch for theophylline
[3] = designed as: OFF switch for theophylline, no ligand
[4] = ligand present: theophylline, designed as: OFF switch for theophylline

Row | Sequence | apparent Kd [1] | apparent Kd [2] | apparent Kd [3] | apparent Kd [4]
1 | AAUCUGUCGGGUGAUACCAGCCUCGGCACGUCUCGUGCCGAACAUGAGGAUCACCCAUGUGGCCCUUGGCAGCACAUGACAAAUC | 258 nM | 88.6 nM | – | –
2 | CGGUUUGUGAUGGAUACCAGCAGAGAGAAUGUUUAUCCUGACAUGAGGAUCACCCAUGUGUGCCCUUGGCAGCUGUUGUGGGCUG | – | – | 60 nM | 69 nM
3 | GUAUGGAAACAUACUAUGGUAUCGUGAGAUACCAGUACAGAAAUGUACCCUUGGCAGCUCGCGCAUACAUGAGGAUCACCCAUGU | – | – | 18.1 nM | 25.7 nM
4 | AGCGAUAUGCAUGAUACCAGCUACAUGAGGAUCACCCAUGUGCGUCAGUAAUGACUGUGUAGCCCUUGGCAGCAUAGAGCAUGUA | – | – | 37.6 nM | 70.4 nM
5 | AAGGGUGAGUCUCUAAUCCGUUUGACGGAUACCAGCGAGAGAUAUCGCCCUUGGCAGCCGACGACAUGAGGAUCACCCAUGUAAA | – | – | 14.7 nM | 17.2 nM
6 | GUUAUGGACCUGGAUACCAGCUGGUACAAGGGCGGUCUACAUGAGGAUCACCCAUGUGUCAGCCCUUGGCAGCCAGCAACCGGCA | – | – | 9.28 nM | 11.8 nM
7 | CAUGUUGUUGAAGAUACCAGAUUCUGAACGUUCACAUGAGGAUCACCCAUGUAAGUCCGAGUCCCUUGGCAGCUUAUACAGGUGG | 53 nM | 14.7 nM | – | –
8 | UCGCAUUGCUCAGAUACCAGACAUGAGGAUCACCCAUGUACCAAGGUAACCGAAAGGCAUGUCCCUUGGCAGCUGAGCAAUGCGU | – | – | 12.1 nM | 225 nM
9 | GAACAUGAGGAUCACCCAUGUAAAACAGAUACCAGUGAUAUAAUACACCCUUGGCAGCUGUAGCUGAAUAAUAAUUCCCUCAAGC | 15.5 nM | 18.4 nM | – | –
10 | GCUGUAAGUGCAGAUACCAGCGUGUUAUAUUUCUAAUGACAUGAGGAUCACCCAUGUAAAUGCCCUUGGCAGCUGCACUUACAGC | 16.1 nM | 16.9 nM | – | –
11 | GCACCAGGUACGGAUACCAGCUGCCAUAGUUACAUGAGGAUCACCCAUGUGAUCUAUUGUAGCCCUUGGCAGCUGUACCUGGUGC | 104 nM | 92.4 nM | – | –
12 | AUAAGGUAUCUGCUAUCCUCAUGAGCAGAUACCAGCUAGGAAACUAGCCCUUGGCAGCUGCAACAUGAGGAUCACCCAUGUAAUA | – | – | 409 nM | 92.3 nM
13 | ACAUGAACAUGAGGAUCACCCAUGUAUGAUACCAGAAAAGAAGAGUUCCCUUGGCAGCGUACAACACAUGAGGAUCACCCAUGUG | 24.1 nM | 24.3 nM | – | –
14 | AACAGGGCUCGCACGAAGCCCUAAGGUGAUACCAGCACAUGUAAGUGCCCUUGGCAGCACGGUACAUGAGGAUCACCCAUGUAGA | 64.3 nM | 255 nM | – | –
15 | UUUGAUAGAACAGAUACCAGCGUGUUAUAAAACAUGAGGAUCACCCAUGUAGUGAUCAAGCGCCCUUGGCAGCUGGUUUGUUAGG | 135 nM | 182 nM | – | –
16 | UUCAGUACAACAGAUACCAGACAGUACUCUAAAUUGCAACAUGAGGAUCACCCAUGUAUAGUCCCUUGGCAGCUGUAAUGGGUGA | 114 nM | 174 nM | – | –
17 | ACGACGCAUAGUGAUACCAGUACAACAUGAGGAUCACCCAUGUCACAUAUGUUGUAAUAGUGCCCUUGGCAGCACUAUGCGUCAG | 155 nM | 17.6 nM | – | –
18 | UCACGAGGCCUGGAUACCAGCGACAUGAGGAUCACCCAUGUAUGAGGAUCAGCCAUGUUAUGCCCUUGGCAGCCACGAAGGUCAU | – | – | 14.6 nM | 94.5 nM

Row | Sequence | apparent Kd [1] | apparent Kd [2] | apparent Kd [3] | apparent Kd [4]
19 | ACAUGAGGAUCACCCAUGUUCCUCUUUGAUACCAGUGAGUUGUUUCGCCCUUGGCAGCGAGUGUUUGUUUUUUUGUUUUGUUUGG | – | – | 215 nM | 288 nM
20 | AGCGCAGGUCCUGAUACCAGUGACAUGAGGAUCACCCAUGUCCGAUGGGCCUGCCUCUGACACCCUUGGCAGCAGGGCUUGUGCU | – | – | 23.7 nM | 29.8 nM
21 | AAUAACAUGAGGAUCACCCAUGUAAAAGAUACCAGAGUGAUGAUCCUCCCUUGGCAGCUUAAAACGCUAUUGAUUACAAUAGCGA | 54.9 nM | 119 nM | – | –
22 | AGCGCUGUGCAUGAUACCAGCUACAUGAGGAUCACCCAUGUGCGUCAGAAAUGACUGUGUAGCCCUUGGCAGCAUAAAGCAUGUA | – | – | 19 nM | 58.8 nM
23 | UACAUGAGGAUCACCCAUGUAUGAAUAGAUACCAGAUAAAAUAAGGUCCCUUGGCAGCUAGUGAAUAAAGGGUGGGUAAAAUAAU | – | – | 9.22 nM | 9.51 nM
24 | AUCUCAUAGAGUGAUACCAGACUACAUGAGGAUCACCCAUGUUACAUUUAAAUAUCAUUUGUCCCUUGGCAGCACAUUAAGUACA | – | – | 24.3 nM | 15.2 nM
25 | AUGUCAUUGGUGCAGCUGUUAAAUGGCGAUACCAGCGUGGAAACACGCCCUUGGCAGCGCCAAAACAUGAGGAUCACCCAUGUUA | – | – | 28 nM | 83 nM
26 | UGGUACAUGAGGAUCACCCAUGUUCCAGAUACCAGACUCCCGGUGGUCCCUUGGCAGCUGGUGGUACAUGAGGAUCACCCAUGUG | – | – | 30.4 nM | 49.9 nM
27 | UUUUUUAACAUGGCGUAUCGGAAAACCGAUACCAGUACAGAAAUGUACCCUUGGCAGCGGCGUUUUACAUGAGGAUCACCCAUGU | – | – | 29.4 nM | 193 nM
28 | UUCUACAUGAGGAUCACCCAUGUGGGUGAUACCAGCACUUUUUGGUGCCCUUGGCAGCACAUGAGAAUACCGUACGAUCGGUGAU | 376 nM | 615 nM | – | –
29 | AUAACAUGAGGAUCACCCAUGUAAGCAGAUACCAGCUAGGAAACUAGCCCUUGGCAGCUGCAUAGUGAUCCAUAUAUCUGCUAAU | – | – | 53.6 nM | 42.8 nM
30 | ACCAUGUAAUCAGAUACCAGACAUCUUUUAAAUCAUAUUACAUGAGGAUCACCCAUGUUGGUCCCUUGGCAGCUGAAAUAUUUUU | 205 nM | 46.4 nM | – | –
31 | GAUCCUCAUACGGAUACCAGCGAAUAACAUGAGGAUCACCCAUGUAAUAAAGAAAAUAAAUGCCCUUGGCAGCCGAAUAGAUAGU | 166 nM | 69.4 nM | – | –
32 | AGCGGAACGGAAGGGUCCCAAAAUUGUGAUACCAGCCUUGAAUCCGGCCCUUGGCAGCACAUGAGGAUCACCCAUGUACUGCGAU | – | – | 12.9 nM | 39.4 nM
33 | AUGGUAGGACAGCACAUAUAAGCUUGUGAUACCAGCUAGAAAACUAGCCCUUGGCAGCACAUUACAUGAGGAUCACCCAUGUCCC | – | – | 51 nM | 75.7 nM
34 | UACAUGAGGAUCACCCAUGUAUGAAUGGAUACCAGAUAAAAUAAGGUCCCUUGGCAGCUAGUGAAUCGAGGGUGGGUAUCAUGUU | – | – | 10.5 nM | 11.2 nM
35 | CUCCGAGGCUAUACUAUCCGCCUCUGUGAUACCAGAAUACCUAUAUUCCCUUGGCAGCAUCACAUGAGGAUCACCCAUGUGCCAU | – | 15.1 nM | – | –
